Measured values published in ChEMBL document CHEMBL4811229, “Leveraging Peptaibol Biosynthetic Promiscuity for Next-Generation Antiplasmodial Therapeutics” (J Nat Prod, 2021).
Where a SMILES comes first, the peptide text is derived from it. [ ]: non-standard residue; d: D form. The star is where a group is joined. X1 = CC(C)C[C@@H](C[N+]1=C2CCCN2CCC1)N*; Leu(ol) = CC(C)C[C@H](N)CO; dIva = CC[C@@](C)(N)C(=O)O; Pip = O=C(O)[C@@H]1CCCCN1; Iva = CC[C@](C)(N)C(=O)O; Aib = CC(C)(N)C(=O)O; βAla = NCCC(=O)O

Assays:
HepG2 = experiment: Cytotoxicity against human HepG2 cells assessed as decrease in cell viability measured after 48 hrs by MTS assay; type: cell-based; conditions: HepG2, 48 h
Summary of the method: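 After 48 h at 37 °C and 5% CO2, MTS was added for 4 h and absorbance read at 490 nm. Values were normalized to Triton X-100-lysed wells (0% growth) and untreated wells. EC50 is the mean of triplicate experiments.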

Plasmodium falciparum = experiment: Antiplasmodial activity against multidrug-resistant Plasmodium falciparum Dd2 infected in human A-positive erythrocytes assessed as reduction in parasitemia incubated for 72 hrs by fluorescence-based SYBR-Green-1 assay; type: functional, organism-based; conditions: Dd2, Erythrocyte
[1] = Selectivity index, ratio of EC50 for human HepG2 cells to EC50 for antiplasmodial activity against multidrug-resistant Plasmodium falciparum Dd2 infected in human A-positive erythrocytes; type: toxicity, cell-based; conditions: read-out: Ratio EC50

Row | Compound | EC50 (HepG2) | EC50 (Plasmodium falciparum) | selectivity ratio [1]
1 | CC(=O)NC(C)(C)C(=O)N[C@@H](C)C(=O)N[C@@H](C)C(=O)N[C@@H](C)C(=O)NC(C)(C)C(=O)NC(C)(C)C(=O)N[C@@H](CCC(N)=O)C(=O)NC(C)(C)C(=O)N[C@@H](CC(C)C)C(=O)NC(C)(C)C(=O)NCC(=O)N[C@@H](CC(C)C)C(=O)NC(C)(C)C(=O)N1CCC[C@H]1C(=O)N[C@H](C(=O)NC(C)(C)C(=O)NC(C)(C)C(=O)N[C@@H](CCC(N)=O)C(=O)N[C@@H](CCC(N)=O)C(=O)N[C@H](CO)Cc1ccccc1)C(C)C (HELM PEPTIDE1{[ac].[Aib].A.A.A.[Aib].[Aib].Q.[Aib].L.[Aib].G.L.[Aib].P.V.[Aib].[Aib].Q.Q.[OC[C@H](Cc1ccccc1)N[*:1]]}$$$$V2.0) | 5770 nM | 320 nM | 18
2 | CC[C@H](C)[C@H](NC(=O)[C@H](C)NC(=O)[C@@H]1CCCN1C(=O)C(C)(C)NC(=O)[C@H](CC(C)C)NC(=O)[C@H](CC(N)=O)NC(=O)C(C)(C)NC(C)=O)C(=O)NC(C)(C)C(=O)N1CCC[C@H]1C(=O)NC(C)(C)C(=O)N[C@@H](CC(C)C)C(=O)NC(C)(C)C(=O)N1CCC[C@H]1C(=O)N[C@H](CO)CC(C)C (HELM PEPTIDE1{[ac].[Aib].N.L.[Aib].P.A.I.[Aib].P.[Aib].L.[Aib].P.[CC(C)C[C@@H](CO)N[*:1]]}$$$$V2.0) | > 25000 nM | 420 nM | > 60
3 | CC[C@H](C)[C@H](NC(=O)[C@H](C)NC(=O)[C@@H]1CCCN1C(=O)C(C)(C)NC(=O)[C@H](CC(C)C)NC(=O)[C@H](CC(N)=O)NC(=O)[C@@](C)(CC)NC(C)=O)C(=O)NC(C)(C)C(=O)N1CCC[C@H]1C(=O)N[C@](C)(CC)C(=O)N[C@@H](CC(C)C)C(=O)NC(C)(C)C(=O)N1CCC[C@H]1C(=O)N[C@H](CO)CC(C)C (Ac-[dIva]NL[Aib]PAI[Aib]P[dIva]L[Aib]P[Leu(ol)]) |  |  | > 40
4 | CC[C@](C)(NC(=O)[C@H](CC(C)C)NC(=O)[C@H](C)NC(=O)C(C)(C)NC(=O)[C@@H]1CCCCN1C(=O)C(C)(C)NC(=O)C(C)(C)NC(=O)CNC(=O)CCNC(=O)[C@H](CC(C)C)NC(=O)C(C)(C)NC(=O)C(C)(C)NC(=O)[C@@H]1CCCCN1C(=O)C(C)(C)NC(=O)[C@@H]1CCCCN1C(C)=O)C(=O)N[C@@H](CC(C)C)C[N+]1=C2CCCN2CCC1 (Ac-[Pip][Aib][Pip][Aib][Aib]L[βAla]G[Aib][Aib][Pip][Aib]AL[Iva]-X1) | > 25000 nM | 390 nM | > 64
5 | CC[C@](C)(NC(=O)[C@H](CC(C)C)NC(=O)[C@H](C)NC(=O)C(C)(C)NC(=O)[C@@H]1CCCCN1C(=O)C(C)(C)NC(=O)C(C)(C)NC(=O)CNC(=O)CCNC(=O)[C@H](CC(C)C)NC(=O)C(C)(C)NC(=O)[C@](C)(CC)NC(=O)[C@@H]1CCCCN1C(=O)C(C)(C)NC(=O)[C@@H]1CCCCN1C(C)=O)C(=O)N[C@@H](CC(C)C)C[N+]1=C2CCCN2CCC1 [EFRAPEPTIN G] (Ac-[Pip][Aib][Pip][Iva][Aib]L[βAla]G[Aib][Aib][Pip][Aib]AL[Iva]-X1) | > 25000 nM | 460 nM | > 54
6 | CC[C@H](C)[C@H](NC(=O)[C@H](CO)NC(=O)[C@@H]1CCCN1C(=O)C(C)(C)NC(=O)[C@H](CC(C)C)NC(=O)[C@H](CC(N)=O)NC(=O)[C@@](C)(CC)NC(C)=O)C(=O)NC(C)(C)C(=O)N1CCC[C@H]1C(=O)N[C@](C)(CC)C(=O)N[C@@H](CC(C)C)C(=O)NC(C)(C)C(=O)N1CCC[C@H]1C(=O)N[C@H](CO)CC(C)C (Ac-[dIva]NL[Aib]PSI[Aib]P[dIva]L[Aib]P[Leu(ol)]) |  |  | > 48
7 | CCCCCCCC(=O)NC(C)(C)C(=O)NCC(=O)N[C@@H](CC(C)C)C(=O)NC(C)(C)C(=O)NCC(=O)NCC(=O)N[C@@H](CC(C)C)C(=O)NC(C)(C)C(=O)NCC(=O)N[C@@H](CC(C)C)C(=O)N[C@H](CO)CC(C)C (HELM PEPTIDE1{[CCCCCCCC(=O)[*:2]].[Aib].G.L.[Aib].G.G.L.[Aib].G.L.[CC(C)C[C@@H](CO)N[*:1]]}$$$$V2.0) |  |  | > 11
8 | CC[C@H](C)[C@H](NC(=O)[C@H](CO)NC(=O)[C@@H]1CCCN1C(=O)C(C)(C)NC(=O)[C@H](CC(C)C)NC(=O)[C@H](CC(N)=O)NC(=O)C(C)(C)NC(C)=O)C(=O)NC(C)(C)C(=O)N1CCC[C@H]1C(=O)NC(C)(C)C(=O)N[C@@H](CC(C)C)C(=O)N[C@](C)(CC)C(=O)N1CCC[C@H]1C(=O)N[C@H](CO)CC(C)C | > 25000 nM | 520 nM | > 48
9 | CC(=O)NC(C)(C)C(=O)N[C@@H](C)C(=O)N[C@@H](C)C(=O)N[C@@H](C)C(=O)NC(C)(C)C(=O)NC(C)(C)C(=O)N[C@@H](CCC(N)=O)C(=O)NC(C)(C)C(=O)N[C@H](C(=O)NC(C)(C)C(=O)NCC(=O)N[C@@H](CC(C)C)C(=O)NC(C)(C)C(=O)N1CCC[C@H]1C(=O)N[C@H](C(=O)NC(C)(C)C(=O)NC(C)(C)C(=O)N[C@@H](CCC(N)=O)C(=O)N[C@@H](CCC(N)=O)C(=O)N[C@H](CO)Cc1ccccc1)C(C)C)C(C)C (HELM PEPTIDE1{[ac].[Aib].A.A.A.[Aib].[Aib].Q.[Aib].V.[Aib].G.L.[Aib].P.V.[Aib].[Aib].Q.Q.[OC[C@H](Cc1ccccc1)N[*:1]]}$$$$V2.0) | 9280 nM | 560 nM | 17
10 | CC[C@@](C)(NC(C)=O)C(=O)N[C@@H](CC(N)=O)C(=O)N[C@@H](CC(C)C)C(=O)NC(C)(C)C(=O)N1CCC[C@H]1C(=O)N[C@@H](CO)C(=O)N[C@H](C(=O)NC(C)(C)C(=O)N1CCC[C@H]1C(=O)NC(C)(C)C(=O)N[C@@H](CC(C)C)C(=O)NC(C)(C)C(=O)N1CCC[C@H]1C(=O)N[C@H](CO)CC(C)C)C(C)C (HELM PEPTIDE1{[ac].[CC[C@@](C)(N[*:1])C(=O)[*:2]].N.L.[Aib].P.S.V.[Aib].P.[Aib].L.[Aib].P.[CC(C)C[C@@H](CO)N[*:1]]}$$$$V2.0) |  |  | > 40
11 | CC[C@H](C)[C@H](NC(=O)[C@H](C)NC(=O)[C@@H]1CCCN1C(=O)C(C)(C)NC(=O)[C@H](CC(C)C)NC(=O)[C@H](CCC(N)=O)NC(=O)[C@@](C)(CC)NC(C)=O)C(=O)NC(C)(C)C(=O)N1CCC[C@H]1C(=O)NC(C)(C)C(=O)N[C@@H](CC(C)C)C(=O)NC(C)(C)C(=O)N1CCC[C@H]1C(=O)N[C@H](CO)CC(C)C (HELM PEPTIDE1{[ac].[CC[C@@](C)(N[*:1])C(=O)[*:2]].Q.L.[Aib].P.A.I.[Aib].P.[Aib].L.[Aib].P.[CC(C)C[C@@H](CO)N[*:1]]}$$$$V2.0) |  |  | > 78
12 | CC[C@H](C)[C@H](NC(=O)[C@H](C)NC(=O)[C@@H]1CCCN1C(=O)C(C)(C)NC(=O)[C@H](CC(C)C)NC(=O)[C@H](CCC(N)=O)NC(=O)[C@@](C)(CC)NC(C)=O)C(=O)NC(C)(C)C(=O)N1CCC[C@H]1C(=O)N[C@](C)(CC)C(=O)N[C@@H](CC(C)C)C(=O)NC(C)(C)C(=O)N1CCC[C@H]1C(=O)N[C@H](CO)CC(C)C (Ac-[dIva]QL[Aib]PAI[Aib]P[dIva]L[Aib]P[Leu(ol)]) | > 25000 nM |  | > 76
13 | CCCCCCCC(=O)NC(C)(C)C(=O)NCC(=O)N[C@@H](CC(C)C)C(=O)NC(C)(C)C(=O)NCC(=O)NCC(=O)N[C@H](C(=O)NC(C)(C)C(=O)NCC(=O)N[C@@H](CC(C)C)C(=O)N[C@H](CO)CC(C)C)C(C)C (HELM PEPTIDE1{[CCCCCCCC(=O)[*:2]].[Aib].G.L.[Aib].G.G.V.[Aib].G.L.[CC(C)C[C@@H](CO)N[*:1]]}$$$$V2.0) |  |  | > 28
14 | CCCCCCCC(=O)NC(C)(C)C(=O)NCC(=O)N[C@@H](CC(C)C)C(=O)NC(C)(C)C(=O)NCC(=O)NCC(=O)N[C@H](C(=O)NC(C)(C)C(=O)NCC(=O)N[C@H](C(=O)N[C@H](CO)CC(C)C)C(C)C)C(C)C |  |  | > 10
15 | CC[C@H](C)[C@H](NC(=O)[C@H](CC(C)C)NC(=O)[C@H](CCC(N)=O)NC(=O)[C@@](C)(CC)NC(C)=O)C(=O)NC(C)(C)C(=O)N1CCC[C@H]1C(=O)N[C@](C)(CC)C(=O)N[C@@H](CC(C)C)C(=O)NC(C)(C)C(=O)N1CCC[C@H]1C(=O)N[C@H](CO)CC(C)C (Ac-[dIva]QLI[Aib]P[dIva]L[Aib]P[Leu(ol)]) |  |  | > 250
16 | CC[C@H](C)[C@H](NC(=O)[C@H](C)NC(=O)[C@@H]1CCCN1C(=O)C(C)(C)NC(=O)[C@H](CC(C)C)NC(=O)[C@H](CCC(N)=O)NC(=O)C(C)(C)NC(C)=O)C(=O)NC(C)(C)C(=O)N1CCC[C@H]1C(=O)NC(C)(C)C(=O)N[C@@H](CC(C)C)C(=O)NC(C)(C)C(=O)N1CCC[C@H]1C(=O)N[C@H](CO)CC(C)C (HELM PEPTIDE1{[ac].[Aib].Q.L.[Aib].P.A.I.[Aib].P.[Aib].L.[Aib].P.[CC(C)C[C@@H](CO)N[*:1]]}$$$$V2.0) |  |  | > 86
17 | CCCCCCCC(=O)NC(C)(C)C(=O)NCC(=O)N[C@@H](CC(C)C)C(=O)NC(C)(C)C(=O)NCC(=O)NCC(=O)N[C@H](C(=O)NC(C)(C)C(=O)NCC(=O)N[C@H](C(=O)N[C@H](CO)CC(C)C)[C@@H](C)CC)C(C)C |  |  | > 8
18 | CC[C@H](C)[C@H](NC(=O)[C@H](CO)NC(=O)[C@@H]1CCCN1C(=O)C(C)(C)NC(=O)[C@H](CC(C)C)NC(=O)[C@H](CCC(N)=O)NC(=O)C(C)(C)NC(C)=O)C(=O)NC(C)(C)C(=O)N1CCC[C@H]1C(=O)NC(C)(C)C(=O)N[C@@H](CC(C)C)C(=O)NC(C)(C)C(=O)N1CCC[C@H]1C(=O)N[C@H](CO)CC(C)C (HELM PEPTIDE1{[ac].[Aib].Q.L.[Aib].P.S.I.[Aib].P.[Aib].L.[Aib].P.[CC(C)C[C@@H](CO)N[*:1]]}$$$$V2.0) |  |  | > 14
19 | CC[C@H](C)[C@H](NC(=O)[C@H](CO)NC(=O)[C@@H]1CCCN1C(=O)C(C)(C)NC(=O)[C@H](CC(C)C)NC(=O)[C@H](CC(N)=O)NC(=O)[C@@](C)(CC)NC(C)=O)C(=O)NC(C)(C)C(=O)N1CCC[C@H]1C(=O)NC(C)(C)C(=O)N[C@@H](CC(C)C)C(=O)NC(C)(C)C(=O)N1CCC[C@H]1C(=O)N[C@H](CO)CC(C)C (HELM PEPTIDE1{[ac].[CC[C@@](C)(N[*:1])C(=O)[*:2]].N.L.[Aib].P.S.I.[Aib].P.[Aib].L.[Aib].P.[CC(C)C[C@@H](CO)N[*:1]]}$$$$V2.0) |  |  | > 43
